Test results from ChEMBL document CHEMBL1154087, “Novel orally active NPY Y5 receptor antagonists: Synthesis and structure-activity relationship of spiroindoline class compounds” (Bioorg Med Chem, 2009).
Activity calls are given as the source filed them. No cut-off for these calls is given here.

Key:
[1] = molecular target: T1, Neuropeptide Y receptor type 5 (Homo sapiens, UniProt Q15761); test: Binding affinity to human neuropeptide Y5 receptor
T1 sequence (Q15761 whole entry): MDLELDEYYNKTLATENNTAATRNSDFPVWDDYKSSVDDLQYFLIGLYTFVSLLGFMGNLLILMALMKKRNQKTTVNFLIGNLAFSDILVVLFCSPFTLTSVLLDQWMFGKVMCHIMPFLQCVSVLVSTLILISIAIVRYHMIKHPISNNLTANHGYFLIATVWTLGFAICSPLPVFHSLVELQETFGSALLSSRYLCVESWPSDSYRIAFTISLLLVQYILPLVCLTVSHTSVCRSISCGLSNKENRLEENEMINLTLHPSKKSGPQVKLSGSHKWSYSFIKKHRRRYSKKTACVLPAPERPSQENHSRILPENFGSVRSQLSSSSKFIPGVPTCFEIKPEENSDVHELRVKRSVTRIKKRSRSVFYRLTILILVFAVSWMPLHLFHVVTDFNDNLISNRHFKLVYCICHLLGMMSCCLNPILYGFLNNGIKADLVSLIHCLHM

Rattus norvegicus [2] = test: Suppression of Y5 agonist bovine pancreatic peptide-induced food intake in po dosed Sprague-Dawley rat assessed as minimum effective dose treated 1 hr before peptide administration measured after 2 hrs; format: functional
Method in brief: (§1)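 bPP (5 µg) given ICV to SD rats in 10 µL of 10 mM PBS containing 0.05% BSA. Compound suspended in 0.5% methylcellulose in distilled water and given orally (5 mL/kg) 1 h before bPP. Cumulative food intake recorded over 0–2 h; n = 7 or more. MED is the lowest dose with a statistically significant reduction versus vehicle (P < 0.05 or P < 0.01).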

[3] = Oral bioavailability in Sprague-Dawley rat at 10 mg/kg; format: ADME, organism-based; conditions: in vivo
Method in brief: (§2)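 Sprague-Dawley rats (n = 2) given 3 mpk iv and 10 mpk po. Plasma sampled at 5 min, 1 h and 4 h after iv dosing and at 0.5 h, 1 h and 2 h after po dosing. F, CL_tot, AUC and other PK parameters calculated by the trapezoidal method.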

[4] = Ratio of drug level in brain to plasma in Sprague-Dawley rat at 3 mg/kg, iv after 10 mins; format: ADME, organism-based; parameters: dose 3 mg/kg, route intravenous
Method in brief: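 Rats (n = 2) dosed iv at 3 mpk. Brain and plasma concentrations taken 10 min after dosing, and brain penetration expressed as the brain/plasma ratio.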

[5] = Lipophilicity, calculated log D at pH 7.4
[6] = Total clearance in Sprague-Dawley rat at 10 mg/kg, po and 3 mg/kg, iv; format: ADME, organism-based; conditions: in vivo; method in brief: as §2
[7] = AUC in Sprague-Dawley rat at 10 mg/kg, po and 3 mg/kg, iv; format: ADME, organism-based; conditions: plasma; method in brief: as §2
[8] = Cmax in Sprague-Dawley rat at 10 mg/kg, po and 3 mg/kg, iv; format: ADME, organism-based; conditions: in vivo; method in brief: as §2
[9] = Tmax in Sprague-Dawley rat at 10 mg/kg, po and 3 mg/kg, iv; format: ADME, organism-based; conditions: in vivo; method in brief: as §2
Brain = test: Drug level in Sprague-Dawley rat brain at 10 mg/kg, po after 2 hrs; format: ADME, organism-based; parameters: dose 10 mg/kg, route oral; conditions: in vivo
Method in brief: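 SD rats dosed orally at 10 mg/kg. Brain concentration measured 2 h after dosing and expressed as nmol/g.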

Mus musculus [10] = test: Reduction in body weight in diet-induced obese C57BL/6J mouse at 30 mg/kg, po after 13 days; format: functional, organism-based; parameters: dose 30 mg/kg
Rattus norvegicus [11] = test: Suppression of Y5 agonist bovine pancreatic peptide-induced food intake in Sprague-Dawley rat at 1 mg/kg, po treated 1 hr before peptide administration measured after 2 hrs; format: functional; method in brief: as §1
Rattus norvegicus [12] = test: Suppression of Y5 agonist bovine pancreatic peptide-induced food intake in Sprague-Dawley rat at 3 mg/kg, po treated 1 hr before peptide administration measured after 2 hrs; format: functional; method in brief: as §1
Rattus norvegicus [13] = test: Suppression of Y5 agonist bovine pancreatic peptide-induced food intake in Sprague-Dawley rat at 10 mg/kg, po treated 1 hr before peptide administration measured after 2 hrs; format: functional; method in brief: as §1
Mus musculus [14] = test: Reduction in cumulative food intake in diet-induced obese C57BL/6J mouse at 30 mg/kg, po after 13 days relative to control; format: functional; parameters: scale not given: the % may be the effect or the level left
Mus musculus [15] = species on record: Mus musculus; test: Reduction in body weight in Y5 receptor knock-out diet-induced obese C57BL/6J mouse; format: functional, organism-based
Mus musculus [16] = test: Reduction in body weight in diet-induced obese C57BL/6J mouse at 100 mg/kg, po; format: functional, organism-based; parameters: dose 100 mg/kg

| IC50 [1] [nM] | Structure (SMILES) | MED (Rattus norvegicus [2]) [mg/kg] | also measured |
| --- | --- | --- | --- |
| 4.1 | CCS(=O)(=O)N1CC2(CCN(C(=O)Nc3cn(-c4ccc(F)cc4)cn3)CC2)c2ccccc21 | > 30 |  |
| 1.4 | CS(=O)(=O)N1CC2(CCN(C(=O)Nc3cc(-c4ccccc4)n[nH]3)CC2)c2ccccc21 | > 30 | bioavailability [3]: 13%; Kp at 10 min [4]: 0.02; logD [5]: 3.08 |
| 3.4 | CS(=O)(=O)N1CC2(CCN(C(=O)Nc3nnc(-c4ccccc4)s3)CC2)c2ccccc21 |  |  |
| 9 | Cn1ccnc1-c1ccc(NC(=O)N2CCC3(CC2)CN(S(C)(=O)=O)c2ccccc23)cc1 |  |  |
| 3.3 | CCS(=O)(=O)N1CC2(CCN(C(=O)Nc3cn(-c4ccccc4F)cn3)CC2)c2ccccc21 | 3 | bioavailability [3]: 23%; Kp at 10 min [4]: 0.25 |
| 4.2 | CS(=O)(=O)N1CC2(CCN(C(=O)Nc3ccc(-c4ccco4)cc3)CC2)c2ccccc21 |  |  |
| 7.1 | CS(=O)(=O)N1CC2(CCN(C(=O)Nc3ccc(Cl)cn3)CC2)c2ccccc21 |  |  |
| 11 | CS(=O)(=O)N1CC2(CCN(C(=O)Nc3ccc(Cl)nc3)CC2)c2ccccc21 |  |  |
| 2.4 | CS(=O)(=O)N1CC2(CCN(C(=O)Nc3cn(-c4ccccc4)cn3)CC2)c2ccccc21 | > 30 | bioavailability [3]: 27%; clearance [6]: 3.9 mL/min/kg; AUC [7]: 25.3 µM·h; Kp at 10 min [4]: 0.1; logD [5]: 2.15 |
| 5.4 | CS(=O)(=O)N1CC2(CCN(C(=O)Nc3cnc4ccccc4c3)CC2)c2ccccc21 |  |  |
| 3 | CCS(=O)(=O)N1CC2(CCN(C(=O)Nc3cn(-c4cccc(F)c4)cn3)CC2)c2ccccc21 | 30 | bioavailability [3]: 23%; Kp at 10 min [4]: 0.18 |
| 2 | CCS(=O)(=O)N1CC2(CCN(C(=O)Nc3cn(-c4cccc(OC)c4)cn3)CC2)c2ccccc21 | 10 | bioavailability [3]: 50.1%; Kp at 10 min [4]: 0.11 |
| 5 | CS(=O)(=O)N1CC2(CCN(C(=O)Nc3nc4cc(Cl)ccc4o3)CC2)c2ccccc21 |  |  |
|  | CS(=O)(=O)N1CC2(CCN(C(=O)Nc3ccc(-c4ccccn4)cc3)CC2)c2ccccc21 | > 100 | clearance [6]: 24.4 mL/min/kg; Cmax [8]: 0.6 µM; Tmax [9]: 0.25 h; AUC [7]: 1.8 µM·h; Kp at 10 min [4]: 0.22 |
| 2.8 | CS(=O)(=O)N1CC2(CCN(C(=O)Nc3ccc(-c4cscn4)cc3)CC2)c2ccccc21 |  |  |
| 2.4 | CS(=O)(=O)N1CC2(CCN(C(=O)Nc3ccc(-c4nccs4)cc3)CC2)c2ccccc21 |  |  |

| IC50 [1] [nM] | Structure (SMILES) | MED (Rattus norvegicus [2]) [mg/kg] | also measured |
| --- | --- | --- | --- |
| 3.4 | CCS(=O)(=O)N1CC2(CCN(C(=O)Nc3cn(-c4ccccc4)cn3)CC2)c2ccccc21 | 3 | bioavailability [3]: 37%; clearance [6]: 2.5 mL/min/kg; AUC [7]: 58.9 µM·h; Kp at 10 min [4]: 0.22; Activity (Rattus norvegicus [2]): Dose-dependent effect; Drug uptake (Brain): 0.64 nmol/g; Activity (Mus musculus [10]): Active; inhibition in vivo at 1 mg/kg (Rattus norvegicus [11]): 34%; inhibition in vivo at 3 mg/kg (Rattus norvegicus [12]): 45%; inhibition in vivo at 10 mg/kg (Rattus norvegicus [13]): 57%; Activity (Mus musculus [14]): 8.8%; Activity (Mus musculus [15]): inactive |
| 6.1 | CS(=O)(=O)N1CC2(CCN(C(=O)Nc3ccc4ccccc4n3)CC2)c2ccccc21 |  |  |
| 0.68 | CS(=O)(=O)N1CC2(CCN(C(=O)Nc3ccc(C(=O)c4ccccc4)cc3)CC2)c2ccccc21 |  |  |
| 3.2 | CCS(=O)(=O)N1CC2(CCN(C(=O)Nc3cn(-c4ccc(OC)cc4)cn3)CC2)c2ccccc21 |  |  |
| 4.9 | CCS(=O)(=O)N1CC2(CCN(C(=O)Nc3cn(-c4ccccc4OC)cn3)CC2)c2ccccc21 | > 30 |  |
| 2.2 | CS(=O)(=O)N1CC2(CCN(C(=O)Nc3ncc(-c4ccccc4)s3)CC2)c2ccccc21 |  |  |
| 1.8 | CS(=O)(=O)N1CC2(CCN(C(=O)Nc3cn(-c4cccc(F)c4)cn3)CC2)c2ccccc21 | > 30 |  |
| 2.6 | CS(=O)(=O)N1CC2(CCN(C(=O)Nc3ccc(Oc4ccccc4)cc3)CC2)c2ccccc21 |  |  |
| 8.9 | COc1cccc2sc(NC(=O)N3CCC4(CC3)CN(S(C)(=O)=O)c3ccccc34)nc12 |  |  |
| 3.9 | CS(=O)(=O)N1CC2(CCN(C(=O)Nc3cn(-c4ccccc4F)cn3)CC2)c2ccccc21 | > 30 |  |
|  | CS(=O)(=O)N1CC2(CCN(C(=O)Nc3ccc(-c4ccncc4)cc3)CC2)c2ccccc21 | 10 | clearance [6]: 17.8 mL/min/kg; Cmax [8]: 5.5 µM; Tmax [9]: 1 h; AUC [7]: 10.8 µM·h; Activity (Mus musculus [16]): inactive |
| 41 | CS(=O)(=O)N1CC2(CCN(C(=O)Nc3ccc(-n4nccn4)cc3)CC2)c2ccccc21 |  |  |
| 2.5 | CS(=O)(=O)N1CC2(CCN(C(=O)Nc3ccc4ncccc4c3)CC2)c2ccccc21 | > 30 | bioavailability [3]: 24%; Kp at 10 min [4]: 0.03; logD [5]: 2.74 |
| > 1000 | CS(=O)(=O)N1CC2(CCN(C(=O)Nc3cccnc3)CC2)c2ccccc21 |  |  |
|  | CS(=O)(=O)N1CC2(CCN(C(=O)Nc3ccc(-c4cccnc4)cc3)CC2)c2ccccc21 | 100 | clearance [6]: 13.3 mL/min/kg; Cmax [8]: 4.7 µM; Tmax [9]: 1 h; AUC [7]: 12.7 µM·h |
| 3.2 | CS(=O)(=O)N1CC2(CCN(C(=O)Nc3ccc(-n4cccn4)cc3)CC2)c2ccccc21 |  |  |

| Structure (SMILES) | IC50 [1] [nM] | MED (Rattus norvegicus [2]) [mg/kg] | also measured |
| --- | --- | --- | --- |
| CC(=O)c1ccc(NC(=O)N2CCC3(CC2)CN(S(C)(=O)=O)c2ccccc23)cc1 | 2.7 |  |  |
| CS(=O)(=O)N1CC2(CCN(C(=O)Nc3cc(-c4ccccc4)no3)CC2)c2ccccc21 | 1.3 | > 30 | bioavailability [3]: 23%; Kp at 10 min [4]: 0.22; logD [5]: 2.53 |
